The record followed here is ChEMBL document CHEMBL4038281, “Competitive protein tyrosine phosphatase 1B (PTP1B) inhibitors, prenylated caged xanthones from Garcinia hanburyi and their inhibitory mechanism” (Bioorg Med Chem, 2017).

The target in assay [1] is T1, Tyrosine-protein phosphatase non-receptor type 1 (Homo sapiens, UniProt P18031).
T1 sequence (P18031 whole entry): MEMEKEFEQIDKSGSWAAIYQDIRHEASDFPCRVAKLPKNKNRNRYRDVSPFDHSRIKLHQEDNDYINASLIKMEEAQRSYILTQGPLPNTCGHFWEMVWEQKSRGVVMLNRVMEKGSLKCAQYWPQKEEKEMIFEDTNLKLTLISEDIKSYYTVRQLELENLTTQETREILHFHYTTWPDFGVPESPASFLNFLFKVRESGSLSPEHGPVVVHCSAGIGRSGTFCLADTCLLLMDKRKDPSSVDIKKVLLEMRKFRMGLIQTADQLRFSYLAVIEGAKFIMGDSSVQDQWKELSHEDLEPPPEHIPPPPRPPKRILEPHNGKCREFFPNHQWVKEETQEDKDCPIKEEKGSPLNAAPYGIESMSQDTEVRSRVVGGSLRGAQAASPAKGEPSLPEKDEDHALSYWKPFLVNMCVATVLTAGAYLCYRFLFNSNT
The assay can be described thus: Inhibition of recombinant human PTP1B (1 to 322 residues) expressed in Escherichia coli using pNPP as substrate incubated for 10 mins measured for 30 mins by spectrometric analysis. In a few lines:
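Enzyme (1 mg/mL stock) was mixed with sample in DMSO and 4 mM pNPP stock in 25 mM Tris-HCl pH 7.5, 1 mM EDTA, 2 mM b-mercaptoethanol and 1 mM DTT.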

Assay [2] has as its target T1, Tyrosine-protein phosphatase non-receptor type 1. The assay can be described thus: Inhibition of recombinant human PTP1B (1 to 322 residues) expressed in Escherichia coli using pNPP as substrate by Dixon plot analysis. In outline: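 Initial velocity with pNPP was recorded over a range of inhibitor concentrations in 25 mM Tris-HCl (pH 7.5) buffer with EDTA, b-mercaptoethanol and DTT at 37 °C, read at 405 nm. Data were fitted by nonlinear regression, and inhibition constants were taken from Dixon plots.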

Assay [3] has the same target. The assay can be described thus: Inhibition of recombinant human PTP1B (1 to 322 residues) expressed in Escherichia coli using pNPP as substrate preincubated for 60 mins followed by substrate addition measured at 30 secs interval for 10 mins by UV-spectrophotmetric method. Conditions: read-out: Ki(app). In a few lines:
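Activity was read continuously by UV spectrophotometry for 10 min, giving progress curves of 20 points at 30 s intervals. Fixed substrate and several inhibitor levels were used, and any lag was excluded. vi, vs and Kobs were obtained by fitting the progress curves.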

A value given as a limit tells only on which side of the number the result lay.

Regarding `CO[C@@H]1C2C(=O)c3c(O)c(C/C=C(\C)CCC=C(C)C)c(O)c(CC=C(C)C)c3O[C@@]23[C@H]2C[C@@H]1C(=O)[C@]3(C/C=C(/C)C(=O)O)OC2(C)C` (stereo partly specified), the IC50 (commonly the concentration needed to halve the response being measured) in assay [1] was 930 nM. In assay [2], the Ki was found to be 390 nM.

As for `CC(C)=CCC/C(C)=C/Cc1c(O)c(CC=C(C)C)c2c(c1O)C(=O)C1=C[C@@H]3C[C@H]4C(C)(C)O[C@@](C/C=C(/C)C(=O)O)(C3=O)[C@@]14O2` [GAMBOGENIC ACID], the IC50 in assay [1] stood at 3470 nM. The Ki in assay [2] was 1210 nM.

On to `CO[C@@H]1C2C(=O)c3c(O)c4c(c(CC=C(C)C)c3O[C@@]23[C@H]2C[C@@H]1C(=O)[C@]3(C/C=C(/C)C(=O)O)OC2(C)C)O[C@](C)(CCC=C(C)C)C=C4` (stereo partly specified), for which the IC50 in assay [1] came to 740 nM. In addition, the Ki in assay [2] was 300 nM.

As to `COC1=C2C(=O)c3c(O)c4c(c(CC=C(C)C)c3O[C@@]23[C@H]2C[C@@H]1C(=O)[C@]3(CC=C(C)C)OC2(C)C)O[C@](C)(CCC=C(C)C)C=C4`, the IC50 in assay [1] stood at 12800 nM. Also, the Ki in assay [2] worked out at 4380 nM.

Regarding `CC(C)=CCC[C@]1(C)C=Cc2c(O)c3c(c(CC=C(C)C)c2O1)O[C@]12C(=C[C@@H]4C[C@H]1C(C)(C)O[C@@]2(C/C=C(/C)C(=O)O)C4=O)C3=O` [GAMBOGIC ACID], the Ki amounted to 499 nM in assay [3] and 190 nM in assay [2]. Also, the IC50 in assay [1] was 470 nM.

On to `CO[C@@H]1C2C(=O)c3c(O)c4c(c(CC=C(C)C)c3O[C@@]23[C@H]2C[C@@H]1C(=O)[C@]3(C/C=C(/C)C(=O)O)OC2(C)C)OC(C)(C)C=C4` (stereo partly specified), for which, in assay [1], the IC50 turned out to be 4440 nM. The Ki in assay [2] worked out at 1750 nM.

For `CC(C)=CCc1c2c(c(O)c3c1O[C@]14C(=C[C@@H]5C[C@H]1C(C)(C)O[C@@]4(CC=C(C)C)C5=O)C3=O)C=CC(C)(C)O2`, the IC50 in assay [1] was greater than 200000 nM.

`CC(C)=CCc1c2c(c(O)c3c1O[C@]14C(=C[C@@H]5C[C@H]1C(C)(C)O[C@@]4(/C=C(/C)CO)C5=O)C3=O)C=CC(C)(C)O2`: the IC50 in assay [1] worked out at 70200 nM. The Ki in assay [2] worked out at 29300 nM.
